Experiment [1] relates to Mus musculus. Kind of experiment: In vivo inhibition of rhodamine-azide tagged FAAH in FAAH knockout mouse liver at 10 mg/kg, ip administered for 2 hrs by CC-ABPP method based in-gel fluorescence scanning analysis. The experiment is classed as functional, organism-based. Put shortly: (§1)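 Alkyne analog given at 10 mg/kg i.p. to FAAH(+/+) or FAAH(−/−) mice. Animals killed at 2 h. Brain or liver proteomes click-reacted with rhodamine-azide tag, then analyzed by in-gel fluorescence scanning.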

Experiment [2] has as its system Mus musculus. Description: In vivo inhibition of rhodamine-azide tagged FAAH expressed in mouse brain at 10 mg/kg, ip administered for 2 hrs by CC-ABPP method based in-gel fluorescence scanning analysis. The experiment is classed as functional, organism-based. Put shortly: as §1
In experiment [3] the test system is Mus musculus. Kind of experiment: In vivo inhibition of rhodamine-azide tagged FAAH expressed in mouse liver at 10 mg/kg, ip administered for 2 hrs by CC-ABPP method based in-gel fluorescence scanning analysis. The experiment is classed as functional, organism-based. Put shortly: as §1
For experiment [4], the target named is T1, Fatty-acid amide hydrolase 1 (Homo sapiens) (UniProt O00519).
T1 sequence (whole entry): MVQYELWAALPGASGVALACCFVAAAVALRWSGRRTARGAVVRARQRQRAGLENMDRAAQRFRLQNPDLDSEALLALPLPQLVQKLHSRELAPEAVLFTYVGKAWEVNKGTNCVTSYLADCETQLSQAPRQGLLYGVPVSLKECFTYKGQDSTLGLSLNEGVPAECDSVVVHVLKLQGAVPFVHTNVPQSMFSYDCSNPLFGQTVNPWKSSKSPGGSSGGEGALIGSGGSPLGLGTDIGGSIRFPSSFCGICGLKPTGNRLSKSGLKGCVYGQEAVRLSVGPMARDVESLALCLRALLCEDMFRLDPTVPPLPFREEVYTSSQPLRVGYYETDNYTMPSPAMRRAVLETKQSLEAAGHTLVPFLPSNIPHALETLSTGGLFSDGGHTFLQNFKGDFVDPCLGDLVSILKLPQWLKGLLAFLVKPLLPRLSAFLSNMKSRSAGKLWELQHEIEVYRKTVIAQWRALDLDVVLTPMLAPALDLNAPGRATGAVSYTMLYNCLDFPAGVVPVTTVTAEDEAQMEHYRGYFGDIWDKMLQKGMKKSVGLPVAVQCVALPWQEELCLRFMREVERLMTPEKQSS
Kind of experiment: Inhibition of FAAH (unknown origin) assessed as kinact/Ki ratio in presence of glutamate dehydrogenase by 384-well format microplate reader assay.

Experiment [5] deals with Rattus norvegicus. Description: Antihyperalgesic activity in CFA induced Sprague-Dawley rat assessed as partial reduction of mechanical allodynia at 3 mg/kg, ip by von frey test. The experiment is classed as functional, organism-based. Put shortly:
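CFA (150 μl, 1 mg/ml in mineral oil) injected into the plantar hind paw of male Sprague-Dawley rats (200–250 g). On day 5, the CB1 or CB2 antagonist was given at 3 mg/kg i.p. 10 min before testing, alongside a 3 mg/kg p.o. dose of the FAAH inhibitor. Mechanical paw withdrawal thresholds were measured with Von Frey hairs; n = 8 rats/group.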

The target of experiment [6] is T1, Fatty-acid amide hydrolase 1 (Homo sapiens). Description: Inhibition of FAAH in human brain at 100 uM in presence of FP-rhodamine by competitive activity-based protein profiling method. The experiment is classed as tissue-based. Summed up: (§2)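 Competitive ABPP on human and mouse brain, liver and heart proteomes (membrane and soluble fractions), exposed to compound at 10 or 100 μM or to DMSO. Serine hydrolases were then labeled with FP-rhodamine. Gels were read by fluorescence scanning, and loss of band labeling (FAAH or other hydrolases by kDa) was judged.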

The target in experiment [7] is T2, Fatty-acid amide hydrolase 1 (Mus musculus) (UniProt O08914).
T2 sequence (whole entry): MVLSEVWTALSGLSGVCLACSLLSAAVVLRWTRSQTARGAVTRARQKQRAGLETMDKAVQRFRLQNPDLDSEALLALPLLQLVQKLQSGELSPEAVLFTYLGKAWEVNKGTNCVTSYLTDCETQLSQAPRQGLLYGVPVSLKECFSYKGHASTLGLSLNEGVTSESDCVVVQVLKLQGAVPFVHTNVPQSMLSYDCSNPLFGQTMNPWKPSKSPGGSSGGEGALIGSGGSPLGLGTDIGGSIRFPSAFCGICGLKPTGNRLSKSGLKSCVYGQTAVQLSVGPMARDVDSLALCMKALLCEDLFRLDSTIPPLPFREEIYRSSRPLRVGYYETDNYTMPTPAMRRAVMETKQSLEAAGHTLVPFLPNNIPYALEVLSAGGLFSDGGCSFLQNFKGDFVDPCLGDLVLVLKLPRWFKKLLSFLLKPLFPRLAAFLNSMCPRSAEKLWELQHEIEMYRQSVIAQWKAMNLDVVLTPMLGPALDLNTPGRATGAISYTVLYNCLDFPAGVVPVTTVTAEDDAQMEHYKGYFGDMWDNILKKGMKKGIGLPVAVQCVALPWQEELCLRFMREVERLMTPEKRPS
Description: Inhibition of FAAH in mouse brain at 10 uM in presence of FP-rhodamine by competitive activity-based protein profiling method. The experiment is classed as tissue-based. Put shortly: as §2

Experiment [8] concerns the target T2, Fatty-acid amide hydrolase 1 (Mus musculus). Description: Inhibition of FAAH in mouse brain at 100 uM in presence of FP-rhodamine by competitive activity-based protein profiling method. The experiment is classed as tissue-based. Summed up:
as §2

The target of experiment [9] is T1, Fatty-acid amide hydrolase 1 (Homo sapiens). Kind of experiment: Inhibition of FAAH in human brain at 10 uM in presence of FP-rhodamine by competitive activity-based protein profiling method. The experiment is classed as tissue-based. Summed up: as §2
For experiment [10] the target is unchanged. Kind of experiment: Inhibition of human FAAH assessed as kinact/Ki ratio in presence of glutamate dehydrogenase by 384-well format microplate reader assay. Summed up:
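Glutamate dehydrogenase-coupled assay in 384-well format, 50 μl final volume. NAD⁺ formed from ammonia released by oleamide hydrolysis, followed at 340 nm.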

The test system of experiment [11] is Mus musculus. Description: Antinociceptive activity in C57BL6/J mouse assessed as increase in tail-immersion latency at 10 mg/kg, ip administered for 30 mins. The experiment is classed as functional, organism-based. Summed up:
(§3)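 Tetrad test in male C57BL6/J mice (7 weeks old; n = 8/group). Dosed i.p. at 10 ml/kg in 18:1:1 saline/Emulphor/ethanol, with a vehicle control group. Locomotive activity, thermal nociception (tail-immersion latency), catalepsy (60 s) and body temperature were assessed 30 min postdosing.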

Experiment [12] concerns Mus musculus. Kind of experiment: Antinociceptive activity in C57BL6/J mouse assessed as reduction in locomotive activity at 10 mg/kg, ip administered for 30 mins. The experiment is classed as functional, organism-based. Put shortly:
as §3

The test system of experiment [13] is Mus musculus. Kind of experiment: Antinociceptive activity in C57BL6/J mouse assessed as increase in catalepsy at 10 mg/kg, ip administered for 30 mins. The experiment is classed as functional, organism-based. Summed up:
as §3

For experiment [14], the system named is Mus musculus. Kind of experiment: Antinociceptive activity in C57BL6/J mouse assessed as increase in body temperature at 10 mg/kg, ip administered for 30 mins. The experiment is classed as functional, organism-based. Summed up:
as §3

Experiment [15] concerns the target T3, Fatty-acid amide hydrolase 1 (Rattus norvegicus) (UniProt P97612).
T3 sequence (whole entry): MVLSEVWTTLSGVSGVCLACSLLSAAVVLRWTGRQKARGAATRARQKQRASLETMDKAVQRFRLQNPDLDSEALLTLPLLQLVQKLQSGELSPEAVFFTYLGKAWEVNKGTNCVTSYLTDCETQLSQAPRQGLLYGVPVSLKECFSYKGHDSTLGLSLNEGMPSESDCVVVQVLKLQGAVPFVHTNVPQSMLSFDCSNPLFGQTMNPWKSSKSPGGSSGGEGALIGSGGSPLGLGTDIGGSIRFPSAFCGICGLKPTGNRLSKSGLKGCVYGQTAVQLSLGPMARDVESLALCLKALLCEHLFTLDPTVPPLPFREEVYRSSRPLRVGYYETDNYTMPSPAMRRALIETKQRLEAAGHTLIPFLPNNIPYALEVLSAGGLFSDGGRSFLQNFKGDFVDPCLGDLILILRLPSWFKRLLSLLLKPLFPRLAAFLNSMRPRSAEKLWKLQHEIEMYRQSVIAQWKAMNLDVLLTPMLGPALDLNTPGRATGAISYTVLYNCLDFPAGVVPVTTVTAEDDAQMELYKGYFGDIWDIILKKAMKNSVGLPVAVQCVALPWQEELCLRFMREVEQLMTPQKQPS
Description: Inhibition of rat FAAH assessed as kinact/Ki ratio in presence of glutamate dehydrogenase by 384-well format microplate reader assay. Put shortly: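 Purified recombinant FAAH (>95% pure), human or rat. Glutamate dehydrogenase-coupled assay in 384-well format, 50 μl final volume. NAD⁺ formed from ammonia released by oleamide hydrolysis, followed at 340 nm.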

Experiment [16] deals with Rattus norvegicus. Kind of experiment: Antihyperalgesic activity in MIA induced Sprague-Dawley rat assessed as effect on pain behaviour in contralateral knee joint at 0.3 to 3 mg/kg, po administered once daily for 3 consecutive days. The experiment is classed as functional, organism-based. The settings on record: dose 0.3-3 mg/kg, time 3.0 day. Put shortly:
(§4)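 Male Sprague-Dawley rats (220–270 g), isoflurane-anesthetized, given 2 mg MIA in 0.9% saline (50 μl) intra-articular into the knee. From day 14, oral dosing at 10 ml/kg once daily for 3 days in 4% 2-hydroxypropyl-β-cyclodextrin/1% ethanol in 0.01 M HCl. Celecoxib 30 mg/kg in 0.5% methylcellulose twice daily. Joint compression threshold by digital Randall-Selitto at 2 and 4 h postdose on days 1 and 3; n = 10/group.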

In experiment [17] the test system is Rattus norvegicus. Kind of experiment: Antihyperalgesic activity in MIA induced Sprague-Dawley rat assessed as increased joint compression thresholds at 30 mg/kg, po administered twice daily for 3 consecutive days measured after 2 to 4 hrs. The experiment is classed as functional, organism-based. The settings on record: time 3.0 day. Put shortly: as §4
Experiment [18] addresses T3, Fatty-acid amide hydrolase 1 (Rattus norvegicus). The note with it: Sprague-Dawley, dose 10.0 mg/kg, route po.
Experiment [19] shares this target. The note with it: Sprague-Dawley, dose 10.0 mg/kg, route po. The source holds these as a separate data set.
Experiment [20] shares this target. The note with it: Sprague-Dawley, dose 10.0 mg/kg, route po. The source holds these as a separate data set.
The target is the same in experiment [21]. The note with it: Sprague-Dawley, dose 10.0 mg/kg, route po. This is another data set of the same source.
Experiment [22] has the same target. The note with it: Sprague-Dawley, dose 10.0 mg/kg, route po. The source holds these as a separate data set.
Experiment [23] has the same target. The note with it: Sprague-Dawley, dose 10.0 mg/kg, route po. The source holds these as a separate data set.
Experiment [24] shares this target. The note with it: Sprague-Dawley, dose 10.0 mg/kg, route po. The source holds these as a separate data set.

Activity calls are given as the source filed them.

Consider nine compounds from ChEMBL document CHEMBL5653606 (J Pharmacol Exp Ther, 2011).

On to `C#CCCCCCCCCCNC(=O)Oc1cccc(-c2cccc(C(N)=O)c2)c1`, for which the inhibition result in the experiment with Mus musculus [1], with Mus musculus [2] and with Mus musculus [3] was “Active” throughout.
For the compound `C#CCCCOc1ccc(Oc2cccc(C=C3CCN(C(=O)Nc4cccnn4)CC3)c2)nc1`, the Ratio in [4] was determined as 11900 M⁻¹ s⁻¹. The inhibition result with Mus musculus [2] and with Mus musculus [3] was “Active” throughout.
For `Cc1c(C(=O)NN2CCCCC2)nn(-c2ccc(Cl)cc2Cl)c1-c1ccc(Cl)cc1`, the result in the experiment on Rattus norvegicus [5] was inactive.
For `NC(=O)c1cccc(-c2cccc(OC(=O)NC3CCCCC3)c2)c1`, the inhibition entry in [6], in [7], in [8] and in experiment [9] was “Active” throughout. Besides, the Ratio in experiment [10] was 1590 M⁻¹ s⁻¹.
On to `Cc1c(C(=O)c2cccc3ccccc23)c2cccc3c2n1[C@H](CN1CCOCC1)CO3`, for which the Activity result in the experiment with Mus musculus [11], in the experiment with Mus musculus [12], in the experiment on Mus musculus [13] and in the experiment on Mus musculus [14] was “Toxic” each time.
As to `O=C(Nc1ccccc1)N1CCC(Cc2cnc3ccccc3c2)CC1`, the Ratio in [15] is 104 M⁻¹ s⁻¹.
As for `Cc1ccc(Cn2nc(C(=O)N[C@@H]3C(C)(C)[C@@H]4CC[C@@]3(C)C4)cc2-c2ccc(Cl)c(C)c2)cc1`, the result in the experiment on Rattus norvegicus [5] was inactive.
On to `Cc1ccc(-c2cc(C(F)(F)F)nn2-c2ccc(S(N)(=O)=O)cc2)cc1`, for which the outcome with Rattus norvegicus [16] was inactive. Besides, in the experiment on Rattus norvegicus [17], the result was Active.
As to `COc1ccc2cc([C@H](C)C(=O)O)ccc2c1`, the inhibition entry in experiment [18], in [19], in experiment [20], in experiment [21], in [22] and in experiment [23] was “inactive” each time. For the same compound, the inhibition result in experiment [24] was “inactive”.
